ChEMBL document CHEMBL1154473, “Synthesis, antitumor evaluation and DNA binding studies of novel amidino-benzimidazolyl substituted derivatives of furyl-phenyl- and thienyl-phenyl-acrylates, naphthofurans and naphthothiophenes” (Eur J Med Chem, 2008)

Assays:
[1] = tested on: DNA; test: Binding affinity to calf thymus DNA in sodium cacodylate buffer assessed as melting temperature at compound/DNA ratio 0.3 at pH 7; format: nucleic-acid assay; settings: Bos taurus
In short: (§1)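 ct-DNA dissolved in sodium cacodylate buffer (I = 0.05 mol dm⁻³, pH 7), sonicated, filtered, with concentration taken spectroscopically as phosphate. Absorbance at 260 nm followed against temperature, heating 1 °C/min. Ligand absorbance subtracted and scale normalized. Tm taken as transition midpoint from first-derivative maximum or tangent method. ΔTm = Tm(complex) − Tm(free DNA). Error ±0.5 °C.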

[2] = tested on: DNA; test: Binding affinity to calf thymus DNA in sodium cacodylate buffer assessed as melting temperature at compound/DNA ratio 0.2 at pH 7; format: nucleic-acid assay; settings: Bos taurus; in short: as §1
[3] = tested on: NCI-H460; test: Antiproliferative activity against human H460 cells after 72 hrs by MTT assay; format: functional, cell-based; settings: NCI-H460, 72 h
In short: (§2)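 Cells seeded on day 0 at 1–3 × 10⁴ cells/ml, density set by each line's doubling time. Compounds added in five 10-fold dilutions (10⁻⁸–10⁻⁴ M), freshly prepared on test day, with DMSO solvent control matched to working concentrations. Incubated 72 h, then MTT read-out of dehydrogenase activity in viable cells gives percentage of growth. Four parallel samples per point, three independent experiments.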

[4] = tested on: HeLa; test: Antiproliferative activity against human HeLa cells after 72 hrs by MTT assay; format: functional, cell-based; in short: as §2
[5] = tested on: MIA PaCa-2; test: Antiproliferative activity against human MIAPaCa2 cells after 72 hrs by MTT assay; format: functional, cell-based; settings: MIA PaCa-2, 72 h; in short: as §2
[6] = tested on: DNA; test: Binding affinity to calf thymus DNA in sodium cacodylate buffer at compound/DNA ratio < 0.1 pH 7 by fluorimetric titration; format: nucleic-acid assay; settings: Bos taurus
In short: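 Compound solution in sodium cacodylate buffer (pH 7.0, I = 0.05 mol dm⁻³) titrated with portions of ct-DNA (6.31 × 10⁻³ mol dm⁻³), data corrected for dilution. Excitation at 360–374 nm, chosen per compound to avoid inner filter effects, with emission monitored at 400 nm. Ks and n obtained by non-linear least-squares Scatchard fitting of data at r < 0.1.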

[7] = tested on: DNA; test: Binding affinity to calf thymus DNA in sodium cacodylate buffer assessed as melting temperature at compound/DNA ratio 0.1 at pH 7; format: nucleic-acid assay; settings: Bos taurus; in short: as §1
[8] = tested on: SW-620; test: Antiproliferative activity against human SW620 cells after 72 hrs by MTT assay; format: functional, cell-based; settings: SW-620, 72 h; in short: as §2
[9] = Antiproliferative activity against human WI38 cells after 72 hrs by MTT assay; format: cell-based; settings: WI-38, 72 h; in short: as §2
[10] = tested on: DNA; test: Binding affinity to calf thymus DNA assessed as hypochromic effect by UV-vis spectra analysis; format: nucleic-acid assay; set-up: concentration or dose not given beside the values; settings: Bos taurus
[11] = tested on: DNA; test: Binding affinity to calf thymus DNA assessed as relative fluorescence intensity by fluorescence emission spectra analysis relative to control; format: nucleic-acid assay; settings: Bos taurus
In short: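 Fluorimetric titration: portions of ct-DNA (phosphate concentration determined spectroscopically; sonicated, filtered) added to compound in sodium cacodylate buffer pH 7.0, I = 0.05 mol dm-3; excitation 360–374 nm depending on compound to avoid inner filter effects, emission monitored at 400 nm; data corrected for dilution; fluorescence change expressed versus compound/ct-DNA ratio r.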

[12] = tested on: MCF7; test: Antiproliferative activity against human MCF7 cells after 72 hrs by MTT assay; format: functional, cell-based; settings: MCF7, 72 h; in short: as §2
[13] = tested on: DNA; test: Binding affinity to calf thymus DNA in sodium cacodylate buffer at compound/DNA ratio 0.5 pH 7 by fluorimetric titration; format: nucleic-acid assay; settings: Bos taurus

COC(=O)c1cc2sc(-c3nc4cc(C(=N)NC(C)C)ccc4[nH]3)cc2c2ccccc12
ΔTm [1]: 5.8 °C
ΔTm [2]: 4.9 °C
IC50 [3]: 24 µM
IC50 [4]: 15 µM
IC50 [5]: 16 µM
log Ks [6]: 4.7
ΔTm [7]: 3.9 °C
IC50 [8]: 29 µM
IC50 [9]: 71 µM
Activity [10]: 15%
Flu intensity [11]: 916 a.u.
IC50 [12]: 2 µM

COC(=O)/C(=C/c1ccc(-c2nc3cc(C(=N)NC(C)C)ccc3[nH]2)o1)c1ccccc1
ΔTm [1]: 0 °C
ΔTm [2]: 0 °C
IC50 [3]: 13 µM
IC50 [4]: 17 µM
IC50 [5]: 19 µM
ΔTm [7]: 0 °C
IC50 [8]: 14 µM
IC50 [9]: 13 µM
Activity [10]: 8%
Flu intensity [11]: 147 a.u.
IC50 [12]: 9 µM

CCOC(=O)/C(=C/c1ccc(-c2nc3cc(C(=N)NC(C)C)ccc3[nH]2)o1)c1ccc(C#N)cc1
ΔTm [1]: 1.3 °C
ΔTm [2]: 0.8 °C
IC50 [3]: 31 µM
IC50 [4]: 28 µM
IC50 [5]: 21 µM
ΔTm [7]: 0.6 °C
log Ks [13]: 5.6
IC50 [8]: 62 µM
IC50 [9]: 36 µM
Activity [10]: 10%
Flu intensity [11]: 161 a.u.
IC50 [12]: 2 µM

COC(=O)/C(=C/c1ccc(-c2nc3cc(C(=N)NC(C)C)ccc3[nH]2)s1)c1ccccc1
ΔTm [1]: 2.7 °C
ΔTm [2]: 2.3 °C
IC50 [3]: 37 µM
IC50 [4]: 30 µM
IC50 [5]: 13 µM
ΔTm [7]: 1.7 °C
IC50 [8]: 62 µM
IC50 [9]: > 100 µM
Activity [10]: 18%
Flu intensity [11]: 232 a.u.
IC50 [12]: 1 µM

CCOC(=O)c1cc2oc(-c3nc4cc(C(=N)NC(C)C)ccc4[nH]3)cc2c2cc(C#N)ccc12
ΔTm [1]: 1.6 °C
ΔTm [2]: 1.4 °C
IC50 [3]: > 100 µM
IC50 [4]: 72 µM
IC50 [5]: 61 µM
log Ks [6]: 5
ΔTm [7]: 1 °C
IC50 [8]: 85 µM
IC50 [9]: > 100 µM
Activity [10]: 10%
Flu intensity [11]: 282 a.u.
IC50 [12]: 6 µM

COC(=O)c1cc2oc(-c3nc4cc(C(=N)NC(C)C)ccc4[nH]3)cc2c2ccccc12
ΔTm [1]: 3.8 °C
ΔTm [2]: 2.6 °C
IC50 [3]: 18 µM
IC50 [4]: 18 µM
IC50 [5]: 21 µM
log Ks [6]: 4.2
ΔTm [7]: 1.8 °C
IC50 [8]: 35 µM
IC50 [9]: > 100 µM
Activity [10]: 51%
Flu intensity [11]: 790 a.u.
IC50 [12]: 1 µM
